We go through 1 compound from BindingDB's records for doi:10.1021/jm1008924 (Genentech, 2011).

Each structure is given as a SMILES string.

For assay [1], the target named is T1, Sonic hedgehog protein (Homo sapiens, UniProt Q15465). In words: Inhibition of human SHH pathway in mouse S12 cells assessed as GLI-mediated transcriptional activity after 48 hrs by luciferase reporter gene assay in presence of 0.5 mg/mL human alpha-1-acid glycoprotein. In outline: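 Mouse C3H10T1/2-derived S12 cells carrying a stably integrated GLI-luciferase reporter. Grown in high-glucose DMEM with 10% FBS, replated, then switched to 0.5% FBS to induce cilia. Shh, human AAG (0, 0.5, 1 or 5 mg/mL) and compound added. Luciferase (Dual-Glo) read after 48 h. Mean of four experiments ±SD.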
T1 sequence (Q15465 24-197 limits assumed): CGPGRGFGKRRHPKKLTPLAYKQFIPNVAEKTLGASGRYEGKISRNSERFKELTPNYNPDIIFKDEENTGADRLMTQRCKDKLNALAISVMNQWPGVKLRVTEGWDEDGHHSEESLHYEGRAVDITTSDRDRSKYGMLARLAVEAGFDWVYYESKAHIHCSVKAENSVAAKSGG
(In a reporter assay the amount or activity of a reporter protein is the signal.)

Assay [2] addresses T1, Sonic hedgehog protein. In words: Inhibition of human SHH pathway in mouse S12 cells assessed as GLI-mediated transcriptional activity after 48 hrs by luciferase reporter gene assay.

Usually IC50 stands for the concentration that gives 50% inhibition.

For the compound `CS(=O)(=O)c1ccc(C(=O)Nc2ccc(Cl)c(-c3ccccn3)c2)c(Cl)c1` [2-chloro-N-(4-chloro-3-(pyridin-2-yl)phenyl)-4-(methylsulfonyl)benzamide], the IC50 on Sonic hedgehog protein [1] turned out to be 1750 nM; on Sonic hedgehog protein [2], 15 nM.
